Test results from ChEMBL document CHEMBL5653612, “Catalytic site remodelling of the DOT1L methyltransferase by selective inhibitors” (Nat Commun, 2012).
Activity calls are given as the source filed them. No cut-off for these calls is given here.

What was measured:
Rattus norvegicus [1] = species: Rattus norvegicus; assay: Inhibition of rat Calcium 2 channel L, dihydropyridine site at 1 uM relative to control
Rattus norvegicus [2] = species: Rattus norvegicus; assay: Inhibition of rat central GABAA receptor at 1 uM by muscimol radioligand binding assay relative to control
Homo sapiens [3] = species: Homo sapiens; assay: Inhibition of PRC2 (unknown origin) using H3 21-44 peptide in presence of SAM
In short: (§1)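 Radiometric methyltransferase panel in which 3H-SAM, at or below each enzyme's Km, methylates biotinylated peptide substrates. They were quenched with 7.5 M guanidine-HCl, diluted, captured on streptavidin flash plates for 1 h, and counted by scintillation.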

[4] = target: Muscarinic acetylcholine receptor M3 (Homo sapiens) (UniProt P20309); assay: Inhibition of human muscarinic acetylcholine M3 receptor at 1 uM relative to control
MOLM-13 [5] = assay: Downregulation of H3K79me2 in human MOLM-13 cells at 1 uM by immuno blot analysis; format: functional, cell-based; conditions: time 3-7 day, TDE = time-dependent effect
In short: (§2)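 Exponentially growing Molm13 cells were plated at 2 × 10^5 per well in 2 ml and exposed to 1 μM compound or DMSO for the indicated times. Extracted histones (3 μg) were run on 10% Bis-Tris gels and transferred to nitrocellulose. Blots were probed with primary antibody (1:1000 in 5% milk/TBS-T), then anti-rabbit secondary, with chemiluminescent detection.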

MOLM-13 [6] = assay: Inhibition of Meis1 level in human MOLM-13 cells at 1 uM measured after 7 days by SYBR green staining based PCR analysis; format: functional, cell-based; conditions: time 7.0 day
In short: (§3)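 RNA was extracted with Qiazol and reverse-transcribed. SYBR green qPCR used gene-specific primer pairs for HOXA9 and Meis1.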

[7] = target: Alpha-2A adrenergic receptor (Homo sapiens) (UniProt P08913); assay: Inhibition of human Adrenergic alpha 2A receptor at 1 uM relative to control
MOLM-13 [8] = assay: Downregulation of H3K79me2 in human MOLM-13 cells measured for 3 to 7 days by immuno blot analysis; format: functional, cell-based; conditions: dose 1.0 µM, time 3-7 day; in short: as §2
Homo sapiens [9] = species: Homo sapiens; assay: Inhibition of human nicotinic acetylcholine alpha at 1 uM relative to control
[10] = target: Glutamate NMDA receptor (Rattus norvegicus) (UniProt P35439+Q00959+Q00960+Q00961+Q62645+Q8VHN2+Q9R1M7); assay: Inhibition of rat NMDA glutamate receptor at 1 uM relative to control; format: protein-complex assay
[11] = target: Muscarinic acetylcholine receptor M2 (Homo sapiens) (UniProt P08172); assay: Inhibition of human muscarinic acetylcholine M2 receptor at 1 uM relative to control
[12] = target: Histone-lysine N-methyltransferase 2A (Homo sapiens) (UniProt Q03164); assay: Inhibition of MLL (unknown origin) using H3 1-25 peptide in presence of SAM; in short: as §1
[13] = target: Protein arginine N-methyltransferase 5 (Homo sapiens, UniProt O14744); assay: Inhibition of PRMT5 (unknown origin) using H4 1-24 peptide in presence of SAM; in short: as §1
[14] = target: Alpha-1A adrenergic receptor (Rattus norvegicus) (UniProt P43140); assay: Inhibition of rat Adrenergic alpha 1A receptor at 1 uM relative to control
[15] = target: Adenosine receptor A2a (Homo sapiens) (UniProt P29274); assay: Inhibition of human Adenosine 2A receptor at 1 uM relative to control
[16] = target: Mu-type opioid receptor (Homo sapiens) (UniProt P35372); assay: Inhibition of human MOP receptor at 1 uM relative to control
[17] = Apparent permeability across basolateral to apical side in human Caco-2 cells at 10 uM incubated for 90 mins at pH 7.4 by LC/MS analysis; format: ADME, cell-based; conditions: Caco-2, pH 7.4
[18] = target: Protein arginine N-methyltransferase 3 (Homo sapiens) (UniProt O60678); assay: Inhibition of PRMT3 (unknown origin) using H3 1-24 peptide in presence of SAM; in short: as §1
hERG (KCNH2) = hERG (KCNH2) (Homo sapiens, UniProt Q12809); assay: Inhibition of human ERG at 1 uM relative to control; format: toxicity
[19] = target: Histamine H1 receptor (Homo sapiens) (UniProt P35367); assay: Inhibition of human histamine H1 receptor at 1 uM relative to control
[20] = target: 5-hydroxytryptamine receptor 2B (Homo sapiens) (UniProt P41595); assay: Inhibition of human 5HT2B receptor at 1 uM relative to control
cells = conditions: Homo sapiens, A-431
MOLM-13 [21] = assay: Inhibition of HOXA9 level in human MOLM-13 cells at 1 uM measured after 7 days by SYBR green staining based PCR analysis; format: functional, cell-based; conditions: time 7.0 day; in short: as §3
Rattus norvegicus [22] = species: Rattus norvegicus; assay: Inhibition of rat central imidazoline receptor 2 at 1 uM relative to control
[23] = Apparent permeability across apical to basolateral side in human Caco-2 cells at 10 uM incubated for 90 mins at pH 7.4 by LC/MS analysis; format: ADME, cell-based; conditions: Caco-2, pH 7.4
[24] = target: Beta-2 adrenergic receptor (Homo sapiens) (UniProt P07550); assay: Inhibition of human Adrenergic beta 2 receptor at 1 uM relative to control
[25] = target: Histone-lysine N-methyltransferase SETD7 (Homo sapiens) (UniProt Q8WTS6); assay: Inhibition of SETD7 (unknown origin) using H3 1-25 peptide in presence of SAM; in short: as §1
Cord blood cell = assay: Cytotoxicity against human Cord blood cell habouring MIL-AF9 fusion protein assessed as reduction in cell viability at 1 to 5 uM incubated for 14 days by resazurin dye based […] assay; format: functional; conditions: dose 1-5 µM, time 14.0 day
In short: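 Transformed human cord blood cells were cultured with DMSO or inhibitor at 1 and 5 μM for 14 days. Resazurin (0.1 mg ml−1) was added for 4 h and resorufin fluorescence was read. Data are from at least two independent experiments, each with three repeats, shown as s.e. of the mean.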

[26] = target: N-lysine methyltransferase KMT5A (Homo sapiens) (UniProt Q9NQR1); assay: Inhibition of SETD8 (unknown origin) using […] in presence of SAM; in short: as §1
[27] = target: Histone-lysine N-methyltransferase KMT5C (Homo sapiens) (UniProt Q86Y97); assay: Inhibition of SUV420H2 (unknown origin) using H4 K20Me1 peptide in presence of SAM; in short: as §1
[28] = target: Sodium-dependent noradrenaline transporter (Homo sapiens) (UniProt P23975); assay: Inhibition of human norepinephrine transporter at 1 uM relative to control
Homo sapiens [29] = species: Homo sapiens; assay: Inhibition of human nicotinic acetylcholine at 1 uM relative to control
[30] = target: D(1A) dopamine receptor (Homo sapiens) (UniProt P21728); assay: Inhibition of human dopamine D1 receptor at 1 uM relative to control
[31] = target: Histone-lysine N-methyltransferase SUV39H2 (Homo sapiens) (UniProt Q9H5I1); assay: Inhibition of SUV39H2 (unknown origin) using H3 1-25 peptide in presence of SAM; in short: as §1
[32] = target: Histone-lysine N-methyltransferase EHMT2 (Homo sapiens) (UniProt Q96KQ7); assay: Inhibition of G9a (unknown origin) using H3 1-25 peptide in presence of SAM; in short: as §1
MV4-11 = assay: Downregulation of H3K79me2 in human MV4-11 cells habouring MLL/AF4 fusion protein measured upto 48 hrs by immuno blot analysis; format: functional, cell-based

Histone-lysine N-methyltransferase SUV39H2 (Homo sapiens), sequence (Q9H5I1 whole entry): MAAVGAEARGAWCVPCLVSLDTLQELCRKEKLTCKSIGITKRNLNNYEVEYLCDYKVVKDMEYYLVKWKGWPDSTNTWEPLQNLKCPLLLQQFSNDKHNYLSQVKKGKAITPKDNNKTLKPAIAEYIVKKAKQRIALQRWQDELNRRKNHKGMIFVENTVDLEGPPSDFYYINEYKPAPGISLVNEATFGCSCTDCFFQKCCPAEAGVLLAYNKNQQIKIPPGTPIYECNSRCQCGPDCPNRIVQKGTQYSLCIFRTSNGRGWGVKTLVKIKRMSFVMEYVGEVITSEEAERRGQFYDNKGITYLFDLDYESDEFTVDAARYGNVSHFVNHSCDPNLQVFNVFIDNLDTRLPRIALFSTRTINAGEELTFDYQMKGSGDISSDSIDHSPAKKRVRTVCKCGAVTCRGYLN
Histone-lysine N-methyltransferase KMT5C (Homo sapiens), sequence (Q86Y97 whole entry, looked up): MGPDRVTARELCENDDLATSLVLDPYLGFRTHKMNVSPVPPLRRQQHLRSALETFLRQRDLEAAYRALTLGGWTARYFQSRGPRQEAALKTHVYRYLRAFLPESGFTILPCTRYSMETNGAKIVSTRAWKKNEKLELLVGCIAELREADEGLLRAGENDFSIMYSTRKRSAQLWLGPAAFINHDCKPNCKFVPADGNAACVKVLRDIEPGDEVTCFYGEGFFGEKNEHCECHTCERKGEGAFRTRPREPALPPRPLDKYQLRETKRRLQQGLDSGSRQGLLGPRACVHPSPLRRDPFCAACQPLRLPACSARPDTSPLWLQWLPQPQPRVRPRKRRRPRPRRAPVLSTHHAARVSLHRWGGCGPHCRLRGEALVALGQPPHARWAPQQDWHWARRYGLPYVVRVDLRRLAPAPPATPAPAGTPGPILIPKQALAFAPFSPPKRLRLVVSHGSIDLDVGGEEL
Muscarinic acetylcholine receptor M3 (Homo sapiens), sequence (P20309 whole entry, looked up): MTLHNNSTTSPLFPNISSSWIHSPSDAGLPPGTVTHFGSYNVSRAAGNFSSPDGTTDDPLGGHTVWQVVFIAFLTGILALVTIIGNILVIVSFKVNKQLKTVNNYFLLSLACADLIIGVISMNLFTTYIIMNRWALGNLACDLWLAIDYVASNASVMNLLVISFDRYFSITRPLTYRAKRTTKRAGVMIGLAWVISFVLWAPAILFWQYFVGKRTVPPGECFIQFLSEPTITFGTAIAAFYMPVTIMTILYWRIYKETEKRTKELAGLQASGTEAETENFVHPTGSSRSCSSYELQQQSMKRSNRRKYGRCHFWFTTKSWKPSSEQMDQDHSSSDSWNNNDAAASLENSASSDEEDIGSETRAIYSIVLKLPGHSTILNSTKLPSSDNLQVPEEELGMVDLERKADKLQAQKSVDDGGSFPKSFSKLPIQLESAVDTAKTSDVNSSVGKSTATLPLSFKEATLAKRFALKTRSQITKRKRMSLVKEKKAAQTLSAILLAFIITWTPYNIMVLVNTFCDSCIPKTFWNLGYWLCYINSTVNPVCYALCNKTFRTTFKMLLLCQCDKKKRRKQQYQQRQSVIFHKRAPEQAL
Sodium-dependent noradrenaline transporter (Homo sapiens), sequence (P23975 whole entry): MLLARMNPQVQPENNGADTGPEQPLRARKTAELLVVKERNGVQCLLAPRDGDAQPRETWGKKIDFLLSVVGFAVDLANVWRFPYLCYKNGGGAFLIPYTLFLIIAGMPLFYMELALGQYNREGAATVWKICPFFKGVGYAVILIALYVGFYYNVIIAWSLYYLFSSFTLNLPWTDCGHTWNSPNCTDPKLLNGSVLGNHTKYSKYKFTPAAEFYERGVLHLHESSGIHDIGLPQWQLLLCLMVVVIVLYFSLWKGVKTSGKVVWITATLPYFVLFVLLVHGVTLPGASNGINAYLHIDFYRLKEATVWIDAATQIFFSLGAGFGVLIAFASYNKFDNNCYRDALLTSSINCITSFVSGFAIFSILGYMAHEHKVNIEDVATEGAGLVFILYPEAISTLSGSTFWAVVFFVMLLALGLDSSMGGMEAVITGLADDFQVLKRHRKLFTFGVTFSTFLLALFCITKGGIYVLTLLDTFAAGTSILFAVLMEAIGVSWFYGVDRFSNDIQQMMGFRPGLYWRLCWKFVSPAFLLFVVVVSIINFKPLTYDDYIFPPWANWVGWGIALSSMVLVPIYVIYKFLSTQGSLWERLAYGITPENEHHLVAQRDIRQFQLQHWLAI
D(1A) dopamine receptor (Homo sapiens), sequence (P21728 whole entry): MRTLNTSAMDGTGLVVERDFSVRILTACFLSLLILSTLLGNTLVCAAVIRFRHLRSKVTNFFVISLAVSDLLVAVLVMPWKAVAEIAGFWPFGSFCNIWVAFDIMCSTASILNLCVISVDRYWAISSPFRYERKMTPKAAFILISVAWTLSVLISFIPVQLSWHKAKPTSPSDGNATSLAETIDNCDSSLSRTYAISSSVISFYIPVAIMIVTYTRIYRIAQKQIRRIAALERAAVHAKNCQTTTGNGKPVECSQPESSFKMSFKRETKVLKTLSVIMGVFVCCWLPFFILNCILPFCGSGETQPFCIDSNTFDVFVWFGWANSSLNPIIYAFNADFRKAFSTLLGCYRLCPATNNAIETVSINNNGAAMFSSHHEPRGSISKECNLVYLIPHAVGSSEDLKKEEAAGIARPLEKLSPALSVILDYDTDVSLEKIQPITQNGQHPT
Mu-type opioid receptor (Homo sapiens), sequence (P35372 whole entry): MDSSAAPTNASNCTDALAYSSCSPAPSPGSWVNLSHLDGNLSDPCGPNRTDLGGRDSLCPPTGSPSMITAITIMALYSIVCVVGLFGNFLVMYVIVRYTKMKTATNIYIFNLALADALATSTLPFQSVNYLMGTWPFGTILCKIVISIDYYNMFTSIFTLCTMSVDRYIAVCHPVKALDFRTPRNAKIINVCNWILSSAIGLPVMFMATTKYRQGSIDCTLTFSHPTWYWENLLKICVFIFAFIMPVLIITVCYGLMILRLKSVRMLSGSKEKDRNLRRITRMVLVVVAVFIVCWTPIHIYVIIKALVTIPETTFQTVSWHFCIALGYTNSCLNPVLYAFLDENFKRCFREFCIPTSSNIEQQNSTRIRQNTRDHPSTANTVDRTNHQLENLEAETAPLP
Alpha-1A adrenergic receptor (Rattus norvegicus), sequence (P43140 whole entry): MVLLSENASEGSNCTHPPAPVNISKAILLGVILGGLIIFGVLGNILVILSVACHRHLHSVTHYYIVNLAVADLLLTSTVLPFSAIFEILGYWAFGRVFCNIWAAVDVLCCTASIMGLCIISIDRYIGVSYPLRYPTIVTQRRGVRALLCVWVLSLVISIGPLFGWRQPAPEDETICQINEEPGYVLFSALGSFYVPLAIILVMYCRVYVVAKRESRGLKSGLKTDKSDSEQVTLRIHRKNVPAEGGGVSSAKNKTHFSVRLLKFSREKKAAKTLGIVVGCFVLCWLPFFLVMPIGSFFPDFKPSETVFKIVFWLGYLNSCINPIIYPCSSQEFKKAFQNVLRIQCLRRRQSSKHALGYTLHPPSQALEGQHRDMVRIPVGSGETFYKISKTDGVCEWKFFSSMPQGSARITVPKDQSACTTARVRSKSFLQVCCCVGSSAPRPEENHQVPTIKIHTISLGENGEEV
Adenosine receptor A2a (Homo sapiens), sequence (P29274 whole entry): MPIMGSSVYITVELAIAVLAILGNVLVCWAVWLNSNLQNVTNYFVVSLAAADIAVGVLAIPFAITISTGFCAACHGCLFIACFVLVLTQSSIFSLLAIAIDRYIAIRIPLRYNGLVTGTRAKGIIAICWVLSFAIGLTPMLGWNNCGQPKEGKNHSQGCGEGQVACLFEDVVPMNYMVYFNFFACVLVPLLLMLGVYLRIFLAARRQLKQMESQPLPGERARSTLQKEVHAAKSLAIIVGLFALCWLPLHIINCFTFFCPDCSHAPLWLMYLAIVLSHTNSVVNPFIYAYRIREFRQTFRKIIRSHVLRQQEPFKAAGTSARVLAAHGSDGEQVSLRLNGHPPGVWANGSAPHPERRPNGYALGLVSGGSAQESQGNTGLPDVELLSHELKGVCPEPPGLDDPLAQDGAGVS
5-hydroxytryptamine receptor 2B (Homo sapiens), sequence (P41595 whole entry): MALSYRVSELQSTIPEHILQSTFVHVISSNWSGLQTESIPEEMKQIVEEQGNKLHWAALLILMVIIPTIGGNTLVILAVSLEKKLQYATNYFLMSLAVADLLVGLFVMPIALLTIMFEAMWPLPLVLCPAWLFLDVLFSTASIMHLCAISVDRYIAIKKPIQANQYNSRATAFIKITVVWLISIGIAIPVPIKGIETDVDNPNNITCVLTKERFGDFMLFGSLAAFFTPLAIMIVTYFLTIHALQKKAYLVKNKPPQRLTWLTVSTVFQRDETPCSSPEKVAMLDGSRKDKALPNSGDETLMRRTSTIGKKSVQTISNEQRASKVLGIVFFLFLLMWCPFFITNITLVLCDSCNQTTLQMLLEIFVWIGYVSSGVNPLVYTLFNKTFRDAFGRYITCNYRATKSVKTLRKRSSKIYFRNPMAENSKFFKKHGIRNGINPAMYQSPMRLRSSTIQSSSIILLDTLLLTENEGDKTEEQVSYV
Protein arginine N-methyltransferase 3 (Homo sapiens), sequence (O60678 2-531 limits assumed): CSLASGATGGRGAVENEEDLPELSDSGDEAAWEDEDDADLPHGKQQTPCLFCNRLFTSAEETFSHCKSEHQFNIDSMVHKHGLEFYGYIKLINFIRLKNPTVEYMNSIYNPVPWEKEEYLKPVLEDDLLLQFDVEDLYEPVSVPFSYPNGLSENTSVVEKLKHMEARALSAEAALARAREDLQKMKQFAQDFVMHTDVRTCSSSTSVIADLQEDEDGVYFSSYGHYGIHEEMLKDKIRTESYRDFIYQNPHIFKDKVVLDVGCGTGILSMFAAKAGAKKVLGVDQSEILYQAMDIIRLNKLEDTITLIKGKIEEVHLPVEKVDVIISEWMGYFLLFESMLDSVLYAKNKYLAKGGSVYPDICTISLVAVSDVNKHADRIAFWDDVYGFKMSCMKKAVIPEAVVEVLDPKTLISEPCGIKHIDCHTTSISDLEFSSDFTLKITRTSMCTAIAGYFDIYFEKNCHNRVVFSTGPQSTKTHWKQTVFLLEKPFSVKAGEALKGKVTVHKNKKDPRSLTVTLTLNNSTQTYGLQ

For `CC(C)N(CCCNC(=O)Nc1ccc(C(C)(C)C)cc1)C[C@H]1O[C@@H](n2cc(Br)c3c(N)ncnc32)[C@H](O)[C@@H]1O`, the inhibition (Rattus norvegicus [1]) was 2%, the inhibition (Rattus norvegicus [2]) was 19% and the inhibition (Homo sapiens [3]) was “inactive”. The inhibition [4] was 19%, the Activity (MOLM-13 [5]) was “Tde” and the inhibition (MOLM-13 [6]) was “Active”. For the same molecule, the inhibition [7] was 7%, the Activity (MOLM-13 [8]) was “Dose-Dependent Effect” and the inhibition (Homo sapiens [9]) was -1%. The inhibition [10] was 0%, the inhibition [11] was 7% and the inhibition [12] was “inactive”. The inhibition [13] was “inactive”, the inhibition [14] was 22% and the inhibition [15] was 0%. The inhibition [16] was -3%, the Papp B→A at 1.5 h, 10 µM [17] was 10.6 ×10⁻⁶ cm/s and the inhibition [18] was “inactive”. The inhibition at 1 µM (hERG (KCNH2)) was -15%, the inhibition [19] was -1% and the inhibition [20] was 8%. The IC50 (cells) was 2.65 nM, the inhibition (MOLM-13 [21]) was “Active” and the inhibition (Rattus norvegicus [22]) was 10%. For the same molecule, the Papp A→B at 1.5 h, 10 µM [23] was 5.7 ×10⁻⁶ cm/s, the inhibition [24] was -1% and the inhibition [25] was “inactive”. The Activity (Cord blood cell) was “Active”, the inhibition [26] was “inactive” and the inhibition [27] was “inactive”. For the same molecule, the inhibition [28] was 13%, the inhibition (Homo sapiens [29]) was 13% and the inhibition [30] was 7%. For the same molecule, the inhibition [31] was “inactive”, the inhibition [32] was “inactive” and the Activity (MV4-11) was “Active”.
